{"source": "PubChem BioAssay AID522", "about": "(The Scripps Research Institute Molecular Screening Center, 2006)", "note": "The whole screen tested about 65,000 compounds, of which about 1,200 (1.8%) were called active. Shown is part of a subset that was picked to be rich in actives. A number with no mark means an inactive call.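 Rule for the calls: active = activation above the mean activation of all tested compounds plus 3 SD (cut at about 50% in these data); inactive = the rest.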", "data": [{"biological_target": "Steroidogenic factor 1 (Homo sapiens) (UniProt Q13285)", "sequence (Q13285 whole entry, looked up, the tested form may be a part)": "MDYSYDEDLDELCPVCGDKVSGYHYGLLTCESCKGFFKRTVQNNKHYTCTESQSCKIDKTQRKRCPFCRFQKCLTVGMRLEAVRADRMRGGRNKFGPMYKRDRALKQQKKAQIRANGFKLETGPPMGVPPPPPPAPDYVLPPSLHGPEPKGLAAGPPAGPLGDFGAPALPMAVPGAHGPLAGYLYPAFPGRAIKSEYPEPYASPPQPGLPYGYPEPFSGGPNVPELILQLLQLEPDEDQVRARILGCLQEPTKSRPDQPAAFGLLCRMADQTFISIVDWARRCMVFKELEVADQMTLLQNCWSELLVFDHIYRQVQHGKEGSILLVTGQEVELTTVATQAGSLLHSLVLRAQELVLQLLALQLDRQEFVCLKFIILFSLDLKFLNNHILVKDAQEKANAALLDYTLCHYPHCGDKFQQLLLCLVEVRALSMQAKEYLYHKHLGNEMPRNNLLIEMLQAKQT", "test": "SF-1 ligand-binding domain transactivation enhancers – cell-based, CHO-K1, Gal4-SF-1 LBD, luciferase luminescence, primary screen (AID 522)", "conditions": "CHO-K1 Gal4-SF-1 LBD luciferase reporter; at 10 µM; stronger effect = higher value; % increase over DMSO SF-1-specific signal", "method_in_brief": "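Material: Gal4–SF-1 LBD one-hybrid luciferase reporter in CHO-K1 cells | Amount: 4,000 cells per well | Compound dosing: 10 µM single point, 1% DMSO | Schedule: 20 h compound treatment, 37 °C | Measured by: SteadyLite luciferase luminescence | Evaluation: Percent activation versus DMSO | Control set: DMSO-treated SF-1-transfected cells as negative, DMSO-treated mock-transfected cells lacking SF-1 as background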", "values": [{"compound": "CCCc1[nH]nc2c1C(c1ccc(Br)s1)C(C#N)=C(N)O2", "note": "(stereo not drawn)", "activation": "15.9%"}, {"compound": "COc1ccc(S(=O)(=O)N2CCN(C(=O)c3cccs3)CC2)cc1OC", "activation": "-5.5%"}, {"compound": "CCOC(=O)N1CCN(C(=O)C2CCN(S(C)(=O)=O)CC2)CC1", "activation": "10.2%"}, {"compound": "Cc1nc2nc(SCC(=O)NCc3ccco3)nn2c(C)c1Cc1ccccc1", "activation": "5.7%"}, {"compound": "CN(C(=O)CSc1nnnn1-c1ccccc1)C1CCCCC1", "activation": "34.6%"}, {"compound": "Cn1nnc2cc(C(=O)NCCC3=CCCCC3)ccc21", "activation": "49.9% (active)"}, {"compound": "CCn1c(SCC(=O)Nc2nc3ccc(OC)cc3s2)nnc1-c1ccoc1C", "activation": "13.2%"}, {"compound": "CCOC(=O)CSc1nnc(CNC(=O)c2ccco2)n1-c1ccc(F)cc1", "activation": "3.4%"}, {"compound": "CCOC(=O)c1ccc(-n2c(C)nc3c(cnn3-c3ccccc3C)c2=O)cc1", "activation": "17.1%"}, {"compound": "Cc1ccc(N2C(=O)c3ccccc3C2(O)c2ncc[nH]2)cc1", "note": "(stereo not drawn)", "activation": "6.2%"}, {"compound": "O=C(O)CSCNC(=O)CC12CC3CC(CC(C3)C1)C2", "activation": "-5.6%"}, {"compound": "O=C(O)[C@@H]1CCCN1c1ncnc2sc3c(c12)CCC3", "activation": "-13.4%"}, {"compound": "CC(C)C(NC(=O)OCc1ccccc1)C(=O)OCC(=O)N1C(C)CCCC1C", "note": "(stereo not drawn)", "activation": "-2.9%"}, {"compound": "CC(C)Cc1cc(C(=O)NCCc2ccccc2)no1", "activation": "80.7% (active)"}, {"compound": "CCc1nnc(NC(=O)C2CCCN2S(=O)(=O)c2ccccc2)s1", "note": "(stereo not drawn)", "activation": "-4.2%"}, {"compound": "COc1cccc2sc(Nc3nc(C)c(C(C)=O)s3)nc12", "activation": "109% (active)"}, {"compound": "COc1cccc(N(CC(=O)Nc2cccc(N(C)S(C)(=O)=O)c2)S(C)(=O)=O)c1", "activation": "1.3%"}, {"compound": "COC(=O)c1ccc(NCC(=O)c2ccccc2)cc1", "activation": "68.7% (active)"}, {"compound": "COc1cccc(-n2cc3c(c2-c2ccccc2)c(=O)n(C)c(=O)n3C)c1", "activation": "-21.1%"}, {"compound": "COc1ccc(-c2noc(-c3cccc(OC)c3OC)n2)cc1OC", "activation": "100% (active)"}, {"compound": "CC(NC(=O)COc1ccccc1)C(=O)NC1=NCCS1", "note": "(stereo not drawn)", "activation": "-0.2%"}, {"compound": "COC(=O)c1sc(NC(=O)c2csc3c2CCCC3)nc1C", "activation": "50.9% (active)"}, {"compound": "O=C(CSc1nnc(-c2ccco2)n1CC1CCCO1)c1ccccc1", "note": "(stereo not drawn)", "activation": "16.7%"}, {"compound": "Cc1ccc(Cn2c(NC(=O)c3ccco3)nc3ccccc32)cc1", "activation": "-1.8%"}, {"compound": "O=C(Nc1ccc(Oc2ccccc2)cc1)c1ccco1", "activation": "44%"}, {"compound": "COc1ccc(CNC(=O)C2CCN(S(=O)(=O)N3CCOCC3)CC2)cc1", "activation": "18.7%"}, {"compound": "CCC(Oc1ccccc1)C(=O)NCc1cccnc1", "note": "(stereo not drawn)", "activation": "-4.9%"}, {"compound": "O=C(C1CCC(C(=O)N2CCCC2)CC1)N1CCCC1", "note": "(stereo not drawn)", "activation": "-2.5%"}, {"compound": "Cc1nc2ccc(C(=O)N3CCSCC3)cc2s1", "activation": "0.4%"}, {"compound": "O=C(Nn1cnc2ccccc2c1=O)c1ccc(F)cc1Cl", "activation": "64.7% (active)"}, {"compound": "CC(=O)Oc1ccc(C)cc1N1C(=O)c2ccc(C(=O)O)cc2C1=O", "activation": "-0.3%"}, {"compound": "Cc1cc(C(F)(F)F)c(C#N)c(SCC(=O)NC2CC2)n1", "activation": "-6.7%"}, {"compound": "Cc1ccc(Cn2ccc(NC(=O)C3C4CCC(C4)C3C(=O)O)n2)cc1", "note": "(stereo not drawn)", "activation": "3.1%"}, {"compound": "O=C(c1cc(-c2ccc(O)cc2)on1)N1CCCc2ccccc21", "activation": "47.5%"}, {"compound": "CCOC(=O)c1nnn(CC(=O)Nc2cccc(F)c2)c1C(=O)OCC", "activation": "2.1%"}, {"compound": "CS(=O)(=O)N1CCN(C(=O)Cc2ccccc2)CC1", "activation": "3.5%"}, {"compound": "O=S(=O)(c1cccc(-c2nnc(SC(F)F)n2-c2ccccc2)c1)N1CCCCC1", "activation": "4.3%"}, {"compound": "Cc1ccc(-c2noc(CN3CCN(Cc4ccccc4)CC3)n2)cc1", "activation": "16.7%"}, {"compound": "O=C(O)CCC(=O)N(Cc1ccco1)c1nc(-c2ccccc2)cs1", "activation": "9.9%"}, {"compound": "COc1ccccc1NC(=O)c1ccc(C)s1", "activation": "50.1% (active)"}, {"compound": "N#C/C(=C1\\CCCN1)c1nc(-c2ccccc2)cs1", "activation": "30%"}, {"compound": "COc1ccccc1Cc1nc(-c2ccc(C)cc2)no1", "activation": "16.4%"}, {"compound": "Cc1c(C(=O)NCC2CCCO2)sc2nc(-c3ccccc3)cn12", "note": "(stereo not drawn)", "activation": "9%"}, {"compound": "Cn1c(=NC(=O)CSCC(=O)N2CCCCC2)sc2ccccc21", "activation": "8.9%"}, {"compound": "CCOC(=O)CSc1nnc(CNc2nc(-c3ccccc3)cs2)n1C", "activation": "11.1%"}, {"compound": "CCCNC(=O)Nc1ccccc1C(=O)Nc1ccc(OC)cc1", "activation": "7.4%"}, {"compound": "CCOC(=O)c1sc(/N=C/Nc2nc(C)c(C(=O)OCC)s2)nc1C", "activation": "-2%"}, {"compound": "Cn1c(CC(=O)Nc2ccccc2)nnc1SCC(=O)c1ccccc1", "activation": "4.4%"}, {"compound": "O=C(Cn1cnc2c(cnn2-c2ccc(F)cc2)c1=O)NCCc1ccccc1", "activation": "-19.4%"}, {"compound": "CN(c1ccc(C(=O)NCCC2=CCCCC2)cc1)S(C)(=O)=O", "activation": "55.4% (active)"}, {"compound": "Cc1ccccc1Cn1c(=O)[nH]c2ccccc21", "activation": "-12.9%"}, {"compound": "COc1cc(NS(=O)(=O)c2ccccc2)ccc1-n1nc(C)cc1C", "activation": "-10.6%"}, {"compound": "COc1ccc(CC(=O)Nc2ccc(-c3nnc(-c4ccc(C)cc4)o3)cc2)cc1", "activation": "-47.6%"}, {"compound": "CCc1ccccc1NC(=O)c1cccs1", "activation": "-5.6%"}, {"compound": "CSC1=NCCN1C(=O)c1ccc(S(=O)(=O)N2CCOCC2)cc1", "activation": "-27.8%"}, {"compound": "N#CC(=C1SC=CS1)c1nc(-c2ccccc2)cs1", "activation": "80.9% (active)"}, {"compound": "Cc1ccc(S(=O)(=O)N2CCC(N3CCCCCC3)CC2)cc1", "activation": "10.8%"}, {"compound": "CC(C)NC(=O)CCCn1c(=S)[nH]c2cc3c(cc2c1=O)OCO3", "activation": "2.9%"}, {"compound": "COc1ccc2nc(NC(=O)c3ccc(Br)s3)sc2c1", "activation": "72.8% (active)"}, {"compound": "C=C(C)Cn1c(SCC(=O)NCc2ccco2)nc2sc3c(c2c1=O)CCC3", "activation": "-1.8%"}, {"compound": "N#C/C=C1\\Sc2ccccc2C(=O)N1CC(=O)N1CCN(S(=O)(=O)c2ccccc2)CC1", "activation": "53.6% (active)"}, {"compound": "Cc1cc(NC(=O)c2cc(-c3cccs3)on2)nn1Cc1ccc(Cl)cc1", "activation": "-2.6%"}, {"compound": "O=C(COc1cccc(-n2cnnn2)c1)NCCC1=CCCCC1", "activation": "-3.3%"}, {"compound": "CCOC(=O)C1CCCN(C(=O)c2ccc(CS(=O)(=O)c3ccc(Br)cc3)o2)C1", "note": "(stereo not drawn)", "activation": "19.7%"}, {"compound": "Cc1cccc(N2CCN(Cc3c(C)n(C)n(-c4ccccc4)c3=O)CC2)c1C", "activation": "15.3%"}, {"compound": "CCN1C(=O)/C(=C2\\SC(N3CCCCC3)=NC2=O)c2ccccc21", "activation": "53.9% (active)"}, {"compound": "CCOc1ccc(-c2nnc(-c3ccco3)o2)cc1", "activation": "-48%"}, {"compound": "Cn1c(=NC(=O)c2ccco2)sc2cccc(F)c21", "activation": "91.8% (active)"}, {"compound": "CCOC(=O)C1CCN(Cc2coc3ccc(Cl)cc3c2=O)CC1", "activation": "-25.8%"}, {"compound": "O=C(NC1=NCCS1)c1ccc(Cl)s1", "activation": "66.2% (active)"}, {"compound": "Cc1cccc(NC(=O)c2ccc3ccccc3n2)n1", "activation": "98.6% (active)"}, {"compound": "COC(=O)c1cc(Cl)c(NC(=O)c2ccco2)cc1OC", "activation": "-3%"}, {"compound": "Cc1ccc(F)cc1NC(=O)Cc1nn(C)c(=O)c2ccccc12", "activation": "-42.9%"}, {"compound": "CCOc1ccc2cc(C#N)c(SCC(=O)OC)nc2c1", "activation": "26.5%"}, {"compound": "CCCCOC(=O)c1[nH]c(C)c(C(=O)OC)c1C", "activation": "77.7% (active)"}, {"compound": "CCOC(=O)c1cc(-c2nnc(-c3cc(OC)c(OC)c(OC)c3)o2)c(C)nc1C", "activation": "-11%"}, {"compound": "CC1C(c2ccccc2)=[N+]([O-])C2(CCCC2)N1O", "note": "(stereo not drawn)", "activation": "18.6%"}, {"compound": "CCCCCNC(=O)Cc1ccc(OC)cc1", "activation": "-9.8%"}, {"compound": "Cc1cccc(-n2nc3c(c2NC(=O)c2ccc(Br)o2)CSC3)c1C", "activation": "9.6%"}, {"compound": "CCOC(=O)c1c(C)[nH]c(C(=O)NCc2ccccc2OC)c1C", "activation": "24.8%"}, {"compound": "CCc1nc(Nc2ccc3nccnc3c2)c2oc3ccccc3c2n1", "activation": "50.3% (active)"}, {"compound": "Cc1cc(N2C(=O)C(=O)/C(=C(/O)c3ccccc3)C2c2cccc(Br)c2)no1", "note": "(stereo not drawn)", "activation": "2.6%"}, {"compound": "COCCOC(=O)C1=C(C)Nc2nc(C)nn2C1c1ccccc1", "note": "(stereo not drawn)", "activation": "4.8%"}, {"compound": "CCN(C(=O)CSc1ncn[nH]1)c1cccc2ccccc12", "activation": "16.4%"}, {"compound": "C=CCNC(=O)c1ccc(C)c(Br)c1", "activation": "-12.1%"}, {"compound": "C=C(C)CSc1nc(N)c2c3c(sc2n1)CCC3", "activation": "51.5% (active)"}, {"compound": "O=C(Nc1ccc(Cl)cn1)Nc1cccs1", "activation": "47.6%"}, {"compound": "COc1cc(C2C(C(=O)c3ccc(C)o3)=C(O)C(=O)N2CCc2ccccc2)ccc1O", "note": "(stereo not drawn)", "activation": "8.7%"}, {"compound": "COc1ccc(-c2cc(C(F)(F)F)n3nc(C(=O)N4CCOCC4)c(Cl)c3n2)cc1", "activation": "-9.4%"}, {"compound": "CC(=NCC1CCCO1)c1c(O)[nH]c(=O)[nH]c1=O", "note": "(stereo not drawn)", "activation": "12.9%"}, {"compound": "CC1Cn2c(nnc2-c2cccs2)S1", "note": "(stereo not drawn)", "activation": "-15.2%"}, {"compound": "CCCCOC(=O)NCN1C(=O)C2C3C=CC(C3)C2C1=O", "note": "(stereo not drawn)", "activation": "-13.3%"}, {"compound": "Cn1c(=NC(=O)C2CC2)sc2cc(F)cc(F)c21", "activation": "-2%"}, {"compound": "COC(=O)c1ccc(NC(=O)C(C)N2C(=O)c3ccccc3C2=O)cc1", "note": "(stereo not drawn)", "activation": "11.6%"}, {"compound": "CCOc1cc(C(=O)Nc2ncccn2)cc(OCC)c1OCC", "activation": "-1.3%"}, {"compound": "CCN(CCCCOC(=O)c1ccc(OC)c(OC)c1)C(C)Cc1ccc(OC)cc1", "note": "(stereo not drawn)", "activation": "-10.3%"}, {"compound": "O=C(Cc1nn[nH]n1)NCCC1=CCCCC1", "activation": "3.7%"}, {"compound": "CC(Cc1cccs1)NC(=O)NC1CCCCC1", "note": "(stereo not drawn)", "activation": "41.1%"}, {"compound": "CC(C)(C)c1csc(NC2=NS(=O)(=O)c3ccccc32)n1", "activation": "50.5% (active)"}, {"compound": "Cc1c(C(=O)CN2CCOCC2)[nH]c2ccccc12", "activation": "8.5%"}, {"compound": "CN(C(=O)c1ccccn1)c1nnc(-c2ccccn2)s1", "activation": "56.6% (active)"}, {"compound": "COc1ccc(-c2nc(-c3ccccc3)no2)c(OC)c1", "activation": "-82.9%"}, {"compound": "CCOC(=O)c1ccn(-c2nc(-c3ccco3)cc(C(F)(F)F)n2)n1", "activation": "0.6%"}]}]}
